For assay [1], the system named is CH1. The assay can be described thus: Compound was tested for inhibitory activity against CH1 human ovarian carcinoma cell line; activity expressed in Mean IC50 values. The assay is classed as functional, cell-based. Summed up:
(§1)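 Cell survival in drug-treated cultures read by MTT assay. Compound stock solutions (0.5–1.2 mg/mL) were freshly prepared before use. Cells: ovarian carcinoma lines A2780, A2780cisR, CH1 and CH1cisR; normal murine keratinocytes Pam 212; Pam 212-ras, which are murine keratinocytes transformed with the v-H-ras oncogene and resistant to cis-DDP.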

The nature of assay [2]: Compound was tested for inhibitory activity against normal Pam 212 murine keratinocytes; activity expressed in Mean IC50 values. The assay is classed as functional, Mus musculus. An outline of the steps:
as §1

Assay [3] concerns A2780. The assay can be described thus: Compound was tested for inhibitory activity against A2780cisR human ovarian carcinoma cell line; activity expressed in Mean IC50 values. The assay is classed as functional, cell-based. An outline of the steps: as §1
Assay [4] deals with A2780. The assay can be described thus: Compound was tested for inhibitory activity against A2780 human ovarian carcinoma cell line; activity expressed in Mean IC50 values. The assay is classed as functional, cell-based. An outline of the steps:
as §1

The nature of assay [5]: (§2) Compound was tested for inhibitory activity against transformed Pam 212-ras murine keratinocytes; activity expressed in Mean IC50 values. Type of assay: functional, Mus musculus. Summed up: as §1
Assay [6] has as its system CH1. Briefly: Compound was tested for inhibitory activity against CH1cisR human ovarian carcinoma cell line; activity expressed in Mean IC50 values. The assay is classed as functional, cell-based. An outline of the steps: as §1
The species entered for another assay is Mus musculus. The assay is described as §2. Type of assay: functional, organism-based. An outline of the steps:
as §1

Usually IC50 stands for the concentration that inhibits the measured activity by half. A high value points to a need for much substance. In the case of `O=C1c2cccc3cccc(c23)C(=O)N1CCNCCNCCN1C(=O)c2cccc3cccc(c23)C1=O`, the IC50 was greater than 10 µM in the assay with CH1 [1] (Homo sapiens, CH1); 140 µM in assay [2]; greater than 100 µM in the assay on A2780 [3] (Homo sapiens, A2780); greater than 10 µM with A2780 [4] (Homo sapiens, A2780); 160 µM in assay [5]; greater than 100 µM in the assay on CH1 [6] (Homo sapiens, CH1cisR).

Regarding “Platinum cyclobutane-1,1-dicarboxylic acid-bis-(naphthalimide) complex”, the IC50 in the assay on CH1 [1] (ch1) is 0.35 µM; in assay [2], 158 µM; with A2780 [3] (a2780), 1 µM; in the assay with A2780 [4] (a2780), 0.28 µM; in assay [5], 89 µM; in the assay on CH1 [6] (ch1cisr), 0.6 µM.

In the case of CISPLATIN, the 50% inhibitory concentration (IC50) in the assay filed under Mus musculus came out at 165 µM; in the assay on CH1 [6] (ch1cisr) it was 0.65 µM.

Source of the values: ChEMBL document CHEMBL1132556, “Combined effect of platination and intercalation upon DNA binding of novel cytotoxic Pt-bis(naphthalimide) complexes” (J Med Chem, 1999).
